Reference: EPA's CvTdb concentration-time database
Values joined by “and” are separate entries in the source; they are usually repeats but may differ in a detail not shown here. Equal entries are not always repeated.

Columns and labels:
human [1] = assay: concentration in blood after dosing; negative times count back from the end of exposure; conditions: inhalation, male
Outline: (§1)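 A PubMed search, classifier screening and manual review identified published in vivo toxicokinetic studies, which together with two structured collections supplied concentration-versus-time and amount-versus-time points. Points were mostly digitised from plot screenshots with WebPlotDigitizer, otherwise copied from tables. Dose, route, subject details and medium were hand-curated from each paper, and sampling and analytical methods are those of the sources, often unreported.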

human [2] = assay: negative times count back from the end of exposure; conditions: dosed: toluene, 200 mg/m^3, inhalation, duration: 2 hr, male
Outline: as §1

rat [3] = assay: concentration in blood after dosing; conditions: dosed: octane, inhalation, duration: 2 hr, male, Fischer-344
rat [4] = assay: concentration in plasma after dosing; conditions: dosed: propylparaben, oral, male, Wistar
human [5] = assay: amount in urine after dosing (umol); conditions: dosed: tert-amyl methyl ether
Outline: as §1

rat [6] = assay: amount in urine after dosing (umol); conditions: dosed: tert-amyl methyl ether, 38.4 ppm, inhalation, duration: 4 hr, F344 (Harlan Winkelmann)
human [7] = assay: concentration in blood after dosing; conditions: dosed: tert-amyl methyl ether
Outline: as §1

CN1CCCC1=O [N-methyl-2-pyrrolidone]
human [1], dosed: N-methyl-2-pyrrolidone
Conditions	concentration in blood [ng/mL]
0 h, 10 mg/m^3, duration: 8 hr	470
0.8235 h, 53 mg/m^3, duration: 8 hr	2010
0.9269 h, 80 mg/m^3, duration: 6 hr 10min	942
0.9412 h, 10 mg/m^3, duration: 8 hr	503
0.9412 h, 24 mg/m^3, duration: 8 hr	701
0.986 h, 10 mg/m^3, duration: 6 hr 10min	194
0.986 h, 40 mg/m^3, duration: 6 hr 10min	412
1.824 h, 24 mg/m^3, duration: 8 hr	492
1.824 h, 53 mg/m^3, duration: 8 hr	1300
1.882 h, 10 mg/m^3, duration: 8 hr	244
1.932 h, 10 mg/m^3, duration: 6 hr 10min	153
1.932 h, 80 mg/m^3, duration: 6 hr 10min	723
2.109 h, 40 mg/m^3, duration: 6 hr 10min	346
3.765 h, 10 mg/m^3, duration: 8 hr	139
3.765 h, 24 mg/m^3, duration: 8 hr	277
3.765 h, 53 mg/m^3, duration: 8 hr	757
3.823 h, 40 mg/m^3, duration: 6 hr 10min	253
3.823 h, 80 mg/m^3, duration: 6 hr 10min	516
4.06 h, 10 mg/m^3, duration: 6 hr 10min	146
7.882 h, 53 mg/m^3, duration: 8 hr	305
7.941 h, 24 mg/m^3, duration: 8 hr	189
8 h, 10 mg/m^3, duration: 8 hr	123
18.01 h, 80 mg/m^3, duration: 6 hr 10min	92.6
18.25 h, 40 mg/m^3, duration: 6 hr 10min	18.6
18.6 h, 10 mg/m^3, duration: 6 hr 10min	55.7
19.88 h, 53 mg/m^3, duration: 8 hr	91.4
19.94 h, 10 mg/m^3, duration: 8 hr	85.9
19.94 h, 24 mg/m^3, duration: 8 hr	63.9
145 s, 80 mg/m^3, duration: 6 hr 10min	1530

human [1], dosed: N-methyl-2-pyrrolidone, during exposure
Conditions	concentration in blood [ng/mL]
-281 s, 40 mg/m^3, duration: 6 hr 10min	645
-212 s, 24 mg/m^3, duration: 8 hr	806
-212 s, 53 mg/m^3, duration: 8 hr	2610
-68 s, 10 mg/m^3, duration: 6 hr 10min	308
-4.118 h, 53 mg/m^3, duration: 8 hr	1610
-4 h, 10 mg/m^3, duration: 8 hr	342
-4 h, 24 mg/m^3, duration: 8 hr	971
-3.211 h, 80 mg/m^3, duration: 6 hr 10min	963
-3.034 h, 10 mg/m^3, duration: 6 hr 10min	182
-3.034 h, 40 mg/m^3, duration: 6 hr 10min	449

O=C(O)CNC(=O)c1ccccc1 [hippuric acid]
human [2]
Conditions	amount in urine after dosing [µmol/min]
3.981 h	2.61
7.978 h	0.699
12.06 h	0.451
20.04 h	0.258

Conditions	amount in urine after dosing [µmol/min]
human [2], -49 s, during exposure	4.88

CCCCCCCC [octane]
concentration in blood, rat [3]
Conditions	0.1291 h	0.3815 h	0.705 h	171 s	183 s
1000 ppm	3810 ng/mL and 4510 ng/mL	1730 ng/mL and 2020 ng/mL	777 ng/mL and 960 ng/mL	5730 ng/mL and 7180 ng/mL	–
5000 ppm	–	–	–	–	30200 ng/mL and 25900 ng/mL and 22800 ng/mL

CCCOC(=O)c1ccc(O)cc1 [propylparaben]
concentration in plasma [ng/mL], rat [4]
Conditions	0.2504 h	0.5008 h	0.9984 h	1.002 h	2 h	2.003 h	4 h	4.003 h	297 s
3 mg/kg	871	280	–	88.4	82.5	–	–	–	495
10 mg/kg	3140	1720	466	–	271	–	23.6	–	1790
100 mg/kg	8510	7830	4220	–	2980	–	495	–	8610
1000 mg/kg	14100	17200	–	11500	–	9040	–	6390	15900

CCC(C)(C)O [tert-amyl alcohol]
oral
Conditions	amount in urine	concentration in blood [nM]
human [5], 0 h, 5 mg	0.00166	–
human [5], 0 h, 15 mg	0.00586	–
human [5], 6.182 h, 15 mg	0.181	–
human [5], 6.2 h, 5 mg	0.176	–
human [5], 11.93 h, 15 mg	0.0638	–
human [5], 11.99 h, 5 mg	0.0598	–
human [5], 17.98 h, 15 mg	0.0106	–
human [5], 18.09 h, 5 mg	0.0183	–
human [7], 0.9886 h, 15 mg	–	972
human [7], 1.015 h, 5 mg	–	445
human [7], 2.032 h, 15 mg	–	777
human [7], 2.058 h, 5 mg	–	340
human [7], 3.046 h, 5 mg	–	276
human [7], 3.982 h, 15 mg	–	540
human [7], 4.006 h, 5 mg	–	220
human [7], 6.037 h, 5 mg	–	155
human [7], 6.041 h, 15 mg	–	355
human [7], 8.046 h, 15 mg	–	254
human [7], 8.067 h, 5 mg	–	111
human [7], 9.995 h, 15 mg	–	177
human [7], 10.02 h, 5 mg	–	86.5
human [7], 12.03 h, 15 mg	–	101
human [7], 12.05 h, 5 mg	–	67.4

duration: 4 hr
Conditions	amount in urine	concentration in blood [nM]
human [1], 0.6509 h, dosed: tert-amyl methyl ether, 50 ppm	–	17000
human [1], 0.7385 h, dosed: tert-amyl methyl ether, 15 ppm	–	4840
human [1], 1.158 h, dosed: tert-amyl methyl ether, 50 ppm	–	16000
human [1], 1.169 h, dosed: tert-amyl methyl ether, 15 ppm	–	4710
human [1], 2.413 h, dosed: tert-amyl methyl ether, 50 ppm	–	13400
human [1], 2.567 h, dosed: tert-amyl methyl ether, 15 ppm	–	4380
human [1], 6.871 h, dosed: tert-amyl methyl ether, 50 ppm	–	7280
human [1], 7.192 h, dosed: tert-amyl methyl ether, 15 ppm	–	2200
human [1], 19.71 h, dosed: tert-amyl methyl ether, 50 ppm	–	1840
human [1], 19.75 h, dosed: tert-amyl methyl ether, 15 ppm	–	597
human [1], 141 s, dosed: tert-amyl methyl ether, 15 ppm	–	5450
human [5], 0.144 h, 38.4 ppm, inhalation	1.36	–
human [5], 5.941 h, 3.8 ppm, inhalation	0.345	–
human [5], 6.198 h, 38.4 ppm, inhalation	2.11	–
human [5], 12.1 h, 3.8 ppm, inhalation	0.143	–
human [5], 12.11 h, 38.4 ppm, inhalation	1.74	–
human [5], 17.91 h, 3.8 ppm, inhalation	0.0476	–
human [5], 18.16 h, 38.4 ppm, inhalation	0.992	–
human [5], 24.21 h, 38.4 ppm, inhalation	0.62	–
human [5], 30.05 h, 38.4 ppm, inhalation	0.248	–
human [5], 36.11 h, 38.4 ppm, inhalation	0.372	–
human [5], 248 s, 3.8 ppm, inhalation	0.119	–
human [7], 2.005 h, 3.8 ppm, inhalation	–	816
human [7], 2.034 h, 38.4 ppm, inhalation	–	7740
human [7], 3.957 h, 38.4 ppm, inhalation	–	6550
human [7], 3.966 h, 3.8 ppm, inhalation	–	480
human [7], 6.018 h, 38.4 ppm, inhalation	–	5900
human [7], 7.942 h, 38.4 ppm, inhalation	–	4140
human [7], 9.948 h, 38.4 ppm, inhalation	–	3160
human [7], 11.98 h, 38.4 ppm, inhalation	–	2850
human [7], 23.91 h, 38.4 ppm, inhalation	–	835
human [7], 78 s, 3.8 ppm, inhalation	–	960
human [7], 99 s, 38.4 ppm, inhalation	–	9530

concentration in blood [nM], human [1], dosed: tert-amyl methyl ether, duration: 4 hr, during exposure
Conditions	-4 h	-3.999 h	-3.146 h	-3.049 h	-1.944 h	-1.922 h	-1.113 h	-1.062 h
15 ppm	6	–	–	1700	–	3520	–	4030
50 ppm	–	10	6060	–	5580	–	11900	–

rat [6]
Conditions	amount in urine
5.91 h	0.0178
11.97 h	0.0273
17.83 h	0.0115
23.9 h	0.0462

CCC(C)(C)OC [tert-amyl methyl ether]
duration: 4 hr
Conditions	concentration in blood [nM]
human [1], 0.7676 h, dosed: tert-amyl methyl ether, 15 ppm	2300
human [1], 1.198 h, dosed: tert-amyl methyl ether, 15 ppm	1900
human [1], 2.571 h, dosed: tert-amyl methyl ether, 15 ppm	1140
human [1], 7.198 h, dosed: tert-amyl methyl ether, 15 ppm	344
human [1], 19.78 h, dosed: tert-amyl methyl ether, 15 ppm	86.8
human [1], 338 s, dosed: tert-amyl methyl ether, 15 ppm	4220
human [7], 0 h, 3.8 ppm, inhalation	589
human [7], 2.022 h, 3.8 ppm, inhalation	208
human [7], 2.034 h, 38.4 ppm, inhalation	1350
human [7], 3.985 h, 38.4 ppm, inhalation	801
human [7], 4.008 h, 3.8 ppm, inhalation	139
human [7], 6.018 h, 38.4 ppm, inhalation	611
human [7], 6.02 h, 3.8 ppm, inhalation	111
human [7], 7.969 h, 38.4 ppm, inhalation	438
human [7], 9.976 h, 38.4 ppm, inhalation	225
human [7], 10.01 h, 3.8 ppm, inhalation	85
human [7], 12.01 h, 38.4 ppm, inhalation	183
human [7], 12.05 h, 3.8 ppm, inhalation	73.7
human [7], 99 s, 38.4 ppm, inhalation	4500

human [1], dosed: tert-amyl methyl ether, 15 ppm, duration: 4 hr, during exposure
Conditions	concentration in blood [nM]
-4 h	6.05
-3.022 h	1710
-1.895 h	3490
-0.981 h	3580

human [7], oral
Conditions	concentration in blood [nM]
1.016 h, 15 mg	145
1.043 h, 5 mg	60.8
2.059 h, 15 mg	70.2
2.113 h, 5 mg	29.4
3.073 h, 5 mg	13.9
4.009 h, 15 mg	33
4.034 h, 5 mg	9.2
6.041 h, 15 mg	19.9
6.064 h, 5 mg	6.34
8.046 h, 15 mg	16.9
8.067 h, 5 mg	3.85
9.995 h, 15 mg	9.91
10.04 h, 5 mg	3.13
12 h, 15 mg	4.16

ClC=C(Cl)Cl [trichloroethene]
human [1], dosed: trichloroethene, 100 ppmv, duration: 240 min
Conditions	concentration in blood [ng/mL]
0.2522 h	634
0.3977 h	426
0.9604 h	198
1.911 h	112
4.055 h	4.16

human [1], dosed: trichloroethene, 100 ppmv, duration: 240 min, during exposure
Conditions	concentration in blood [ng/mL]
-226 s	1170
-175 s	1170
-3.513 h	588
-3.022 h	851
-2.029 h	1100
-1.031 h	1040
